Data on 22 compounds can be found in ChEMBL document CHEMBL3603816, “Synthetic Small Molecules Derived from Natural Vitamin K Homologues that Induce Selective Neuronal Differentiation of Neuronal Progenitor Cells” (2015).

The subject of assay [1] is Neuronal progenitor cell. Description: Induction of neuronal differentiation in mouse neuronal progenitor cells assessed as expression of Gfap at 1 uM treated for every second day for 4 days by immunofluorescence staining method. The assay is classed as functional. An outline of the steps: (§1)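 Neural stem/progenitor cells dissociated from embryonic day 14 mouse cerebrum. Cultured 24 h after seeding, then given 1 μM analogue every second day for 4 days. Immunofluorescence with Map2 (neurons, red) and Gfap (astrocytes, green), nuclei counterstained with DAPI. Imaged by confocal laser microscopy; the legend states staining after 48 h.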

In assay [2] the test system is Neuronal progenitor cell. As to the kind of experiment: Induction of neuronal differentiation in mouse neuronal progenitor cells assessed as expression of Map2 at 1 uM treated for every second day for 4 days by immunofluorescence staining method. The assay is classed as functional. An outline of the steps:
as §1

A short description of assay [3]: Induction of neuronal differentiation in mouse neuronal progenitor cells assessed as expression of Map2 at 1 uM treated for every second day for 4 days by real-time PCR method relative to control. A general note: Real-time PCR tracks product formation cycle by cycle.
Assay [4] deals with Neuronal progenitor cell. Description: Induction of neuronal differentiation in mouse neuronal progenitor cells assessed as relative ratio of expression of Map2/Gfap mRNA at 1 uM treated for every second day for 4 days by RT-PCR analysis. The assay is classed as functional. An outline of the steps: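 E14 mouse cerebral progenitor cells, cultured 24 h, then treated with 1.0 × 10−6 M compound or ethanol for 4 days. mRNA extracted; Map2, Gfap and β-actin levels quantitated by real-time PCR, and the Map2/Gfap ratio calculated. Means of three independent experiments ± SD. Dunnett's t-test versus EtOH.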

Active and inactive are the calls of the source. The calls are words filed in the database; no cut-off is given here.

Take `C/C(=C\CO)CC/C=C(\C)CC/C=C(\C)Cc1ccc2ccccc2c1`: in the assay on Neuronal progenitor cell [1], the result was inactive. Further, in the assay on Neuronal progenitor cell [2], the outcome was Active.
For the compound `CC1=C(C/C=C(\C)CC/C=C(\C)Cc2ccccc2)C(=O)c2ccccc2C1=O`, the “fold change (FC)” value in assay [3] was 1.5. In addition, the outcome in the assay with Neuronal progenitor cell [1] was inactive. Further, in the assay on Neuronal progenitor cell [2], the outcome was Active.
`C/C(=C\CO)CC/C=C(\C)Cc1ccc(-c2ccccc2)cc1`: the result in the assay on Neuronal progenitor cell [1] was inactive. Besides, the outcome in the assay with Neuronal progenitor cell [2] was Active.
Taken in the same sequence, the figures for `C/C(=C\CO)CC/C=C(\C)Cc1ccccc1` were “inactive” and “Active”.
As to `CC(C)=CCC/C(C)=C/CC/C(C)=C/CC1=C(C)C(=O)c2ccccc2C1=O`, the result with Neuronal progenitor cell [4] was Active.
Still for that read-out and setting: the result for `CC(C)=CCC/C(C)=C/CC1=C(C)C(=O)c2ccccc2C1=O` reads “Active”.
On to `CC1=C(C/C=C(\C)CC/C=C(\C)Cc2cccc3ccccc23)C(=O)c2ccccc2C1=O`, for which, in assay [3], the “fold change (FC)” value came out at 1.5. Moreover, the outcome with Neuronal progenitor cell [1] was inactive. For the same compound, the outcome in the assay on Neuronal progenitor cell [2] was Active.
Taken in the same sequence, the figures for `CC1=C(C/C=C(\C)CC/C=C(\C)Cc2ccc(-c3ccccc3)cc2)C(=O)c2ccccc2C1=O` were 1.5, “inactive” and “Active”.
Taken in the same sequence, the figures for `CC1=C(C/C=C(\C)CC/C=C(\C)CC/C=C(\C)Cc2cccc3ccccc23)C(=O)c2ccccc2C1=O` were 1.5, “inactive” and “Active”.
In the case of `C/C(=C\CO)CC/C=C(\C)CC/C=C(\C)Cc1cccc(C)c1`, in the assay with Neuronal progenitor cell [1], the outcome was inactive. Also, the result in the assay on Neuronal progenitor cell [2] was Active.
As to `CC1=C(C/C=C(\C)CC/C=C(\C)Cc2ccc3ccccc3c2)C(=O)c2ccccc2C1=O`, the “fold change (FC)” value in assay [3] was 1.5. Moreover, the result in the assay with Neuronal progenitor cell [1] and in the assay on Neuronal progenitor cell [2] was inactive.
Consider `CC1=C(C/C=C(\C)CC/C=C(\C)CC/C=C(\C)Cc2ccc(-c3ccccc3)cc2)C(=O)c2ccccc2C1=O`, for which the “fold change (FC)” value in assay [3] came out at 1.5. In addition, the outcome in the assay with Neuronal progenitor cell [1] was inactive. In the assay with Neuronal progenitor cell [2], the result was Active.
For the compound `C/C(=C\CO)CC/C=C(\C)CC/C=C(\C)Cc1ccccc1`, the outcome in the assay on Neuronal progenitor cell [1] was inactive. For the same compound, the outcome in the assay on Neuronal progenitor cell [2] was Active.
On to `CC1=C(C/C=C(\C)CC/C=C(\C)CC/C=C(\C)Cc2ccc3ccccc3c2)C(=O)c2ccccc2C1=O`, for which the “fold change (FC)” value in assay [3] is given as 1.5. Besides, the outcome with Neuronal progenitor cell [1] was inactive. The result in the assay on Neuronal progenitor cell [2] was Active.
As for `C/C(=C\CO)CC/C=C(\C)CC/C=C(\C)Cc1cccc2ccccc12`, in the assay on Neuronal progenitor cell [1], the outcome was inactive. Besides, the outcome in the assay on Neuronal progenitor cell [2] was Active.
With `C/C(=C\CO)CC/C=C(\C)Cc1cccc(C)c1`, in the assay on Neuronal progenitor cell [1], the outcome was inactive. Further, in the assay with Neuronal progenitor cell [2], the result was Active.
On to `CC1=C(C/C=C(\C)CC/C=C(\C)CC/C=C(\C)Cc2cccc(C)c2)C(=O)c2ccccc2C1=O`, for which the result in the assay on Neuronal progenitor cell [4] and with Neuronal progenitor cell [2] was Active. The “fold change (FC)” value in assay [3] was found to be 1.5. Moreover, the outcome with Neuronal progenitor cell [1] was inactive.
For `C/C(=C\CO)CC/C=C(\C)Cc1cccc2ccccc12`, the outcome with Neuronal progenitor cell [1] was inactive. Moreover, the result in the assay on Neuronal progenitor cell [2] was Active.
Taken in the same sequence, the figures for `C/C(=C\CO)CC/C=C(\C)CC/C=C(\C)Cc1ccc(-c2ccccc2)cc1` were “inactive” and “Active”.
Taken in the same sequence, the figures for `C/C(=C\CO)CC/C=C(\C)Cc1ccc2ccccc2c1` were “inactive” and “Active”.
In the case of `CC1=C(C/C=C(\C)CC/C=C(\C)Cc2cccc(C)c2)C(=O)c2ccccc2C1=O`, in assay [3], the “fold change (FC)” value was determined as 1.5. Moreover, the outcome with Neuronal progenitor cell [1] was inactive. For the same compound, the outcome in the assay with Neuronal progenitor cell [2] was Active.
Taken in the same sequence, the figures for `CC1=C(C/C=C(\C)CC/C=C(\C)CC/C=C(\C)Cc2ccccc2)C(=O)c2ccccc2C1=O` were 1.5, “inactive” and “Active”.
